Results published in ChEMBL document CHEMBL4196223 (J Med Chem, 2018).
Where a SMILES comes first, the peptide text is derived from it. Bridges are numbered along the chain shown (N, C = ends).

How the values were obtained:
Type in all cases: cell-based
[1] = target: Nicotinic acetylcholine receptor alpha6/alpha3/beta4 (Rattus norvegicus) (UniProt P04757+P12392+P43143); experiment: Antagonist activity at rat alpha6/alpha3beta4 nAChR nACHR expressed in Xenopus laevis oocytes assessed as inhibition of acetyl choline-induced membrane currents at 10 uM pre-incubated for 5 mins prior to acetyl choline pulse at -70 mV potential by two-electrode voltage clamp assay
[2] = target: Neuronal acetylcholine receptor; alpha3/beta4 (Rattus norvegicus) (UniProt P04757+P12392); experiment: Antagonist activity at rat alpha3beta4 nACHR expressed in Xenopus laevis oocytes assessed as inhibition of acetyl choline-induced membrane currents at 10 uM pre-incubated for 5 mins prior to acetyl choline pulse at -70 mV potential by two-electrode voltage clamp assay
[3] = target: Neuronal acetylcholine receptor; alpha3/beta4 (Rattus norvegicus, UniProt P04757+P12392); experiment: Antagonist activity at rat alpha3beta4 nACHR expressed in Xenopus laevis oocytes assessed as inhibition of acetyl choline-induced membrane currents pre-incubated for 5 mins prior to acetyl choline pulse at -70 mV potential by two-electrode voltage clamp assay
Chain of Neuronal acetylcholine receptor; alpha3/beta4 (P04757 whole entry): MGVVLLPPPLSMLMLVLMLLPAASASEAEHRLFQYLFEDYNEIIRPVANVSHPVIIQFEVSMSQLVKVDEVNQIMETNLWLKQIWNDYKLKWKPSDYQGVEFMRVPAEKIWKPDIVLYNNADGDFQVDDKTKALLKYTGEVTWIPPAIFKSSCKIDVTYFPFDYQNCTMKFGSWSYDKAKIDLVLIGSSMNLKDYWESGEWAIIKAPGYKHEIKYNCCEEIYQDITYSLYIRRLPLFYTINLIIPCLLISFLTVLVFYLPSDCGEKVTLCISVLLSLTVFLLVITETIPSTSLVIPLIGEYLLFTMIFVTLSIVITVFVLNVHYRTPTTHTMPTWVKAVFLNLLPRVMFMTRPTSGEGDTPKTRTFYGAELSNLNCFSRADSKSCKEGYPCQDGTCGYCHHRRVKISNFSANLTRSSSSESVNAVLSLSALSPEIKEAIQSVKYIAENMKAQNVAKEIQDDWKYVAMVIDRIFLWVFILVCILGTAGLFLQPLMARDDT
Chain of Neuronal acetylcholine receptor; alpha3/beta4 (P12392 whole entry): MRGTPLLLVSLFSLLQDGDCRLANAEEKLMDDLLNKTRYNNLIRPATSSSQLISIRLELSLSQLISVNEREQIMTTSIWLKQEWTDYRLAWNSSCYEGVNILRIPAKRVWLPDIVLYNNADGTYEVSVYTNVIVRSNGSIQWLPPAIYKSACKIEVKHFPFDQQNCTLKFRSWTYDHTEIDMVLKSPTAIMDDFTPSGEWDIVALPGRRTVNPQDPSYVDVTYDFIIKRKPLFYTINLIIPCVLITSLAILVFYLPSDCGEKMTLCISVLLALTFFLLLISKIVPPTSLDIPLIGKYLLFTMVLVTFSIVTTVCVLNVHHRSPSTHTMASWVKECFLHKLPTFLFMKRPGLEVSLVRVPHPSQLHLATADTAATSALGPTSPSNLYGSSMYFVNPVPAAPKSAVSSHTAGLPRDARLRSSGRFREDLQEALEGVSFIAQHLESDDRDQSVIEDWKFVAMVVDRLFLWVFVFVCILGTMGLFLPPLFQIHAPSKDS
Summary of the method: (§1)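 Rat subunit cRNAs (equimolar, ≥10 ng each) were expressed in oocytes held at 17 °C in ND96 and clamped at -70 mV 2-5 days after injection. Perfusate was ND96 with 0.1 mg/mL BSA and 1 µM atropine. After 5 min toxin exposure, 100 µM ACh was applied for 1 s/min. % response was fitted to a Hill equation for IC50 and nH, at room temperature, n=3-6.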

[4] = target: Nicotinic acetylcholine receptor alpha6/alpha3/beta4 (Rattus norvegicus, UniProt P04757+P12392+P43143); experiment: Antagonist activity at rat alpha6/alpha3beta4 nAChR nACHR expressed in Xenopus laevis oocytes assessed as inhibition of acetyl choline-induced membrane currents pre-incubated for 5 mins prior to acetyl choline pulse at -70 mV potential by two-electrode voltage clamp assay; summary of the method: as §1
Chain of Nicotinic acetylcholine receptor alpha6/alpha3/beta4 (P04757 whole entry): as the sequence (P04757 whole entry) above
Chain of Nicotinic acetylcholine receptor alpha6/alpha3/beta4 (P12392 whole entry): as the sequence (P12392 whole entry) above
Chain of Nicotinic acetylcholine receptor alpha6/alpha3/beta4 (P43143 whole entry): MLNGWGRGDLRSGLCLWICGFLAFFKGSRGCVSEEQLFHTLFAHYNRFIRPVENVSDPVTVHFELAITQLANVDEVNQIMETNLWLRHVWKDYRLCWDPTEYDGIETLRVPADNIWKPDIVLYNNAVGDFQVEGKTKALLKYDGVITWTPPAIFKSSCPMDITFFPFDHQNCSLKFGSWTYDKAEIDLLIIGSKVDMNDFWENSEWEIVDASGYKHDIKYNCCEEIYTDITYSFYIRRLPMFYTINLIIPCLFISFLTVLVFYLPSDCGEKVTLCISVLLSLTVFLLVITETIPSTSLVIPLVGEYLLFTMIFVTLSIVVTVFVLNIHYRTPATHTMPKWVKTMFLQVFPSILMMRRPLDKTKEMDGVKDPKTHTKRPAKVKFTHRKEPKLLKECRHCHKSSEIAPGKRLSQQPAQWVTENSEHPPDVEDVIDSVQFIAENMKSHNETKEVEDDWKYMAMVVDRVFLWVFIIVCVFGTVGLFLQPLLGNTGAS

[5] = target: Neuronal acetylcholine receptor subunit alpha-7 (Rattus norvegicus, UniProt Q05941); experiment: Antagonist activity at rat alpha7 nACHR expressed in Xenopus laevis oocytes assessed as inhibition of acetyl choline-induced membrane currents pre-incubated for 5 mins prior to acetyl choline pulse at -70 mV potential by two-electrode voltage clamp assay
Chain of Neuronal acetylcholine receptor subunit alpha-7 (Q05941 whole entry): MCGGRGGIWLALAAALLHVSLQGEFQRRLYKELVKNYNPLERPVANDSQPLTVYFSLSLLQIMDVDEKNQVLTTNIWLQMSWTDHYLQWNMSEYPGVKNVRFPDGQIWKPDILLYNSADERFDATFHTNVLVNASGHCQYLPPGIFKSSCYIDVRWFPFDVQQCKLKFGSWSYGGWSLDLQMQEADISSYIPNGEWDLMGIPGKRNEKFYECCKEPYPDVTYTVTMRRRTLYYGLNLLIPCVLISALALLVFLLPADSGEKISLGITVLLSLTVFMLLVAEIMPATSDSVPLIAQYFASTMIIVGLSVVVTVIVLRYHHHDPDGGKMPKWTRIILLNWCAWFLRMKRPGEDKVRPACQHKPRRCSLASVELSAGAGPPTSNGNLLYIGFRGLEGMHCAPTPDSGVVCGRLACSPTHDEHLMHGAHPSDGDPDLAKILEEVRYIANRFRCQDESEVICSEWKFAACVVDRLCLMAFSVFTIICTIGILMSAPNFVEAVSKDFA

[6] = target: Nicotinic acetylcholine receptor alpha9/alpha10 (Rattus norvegicus, UniProt P43144+Q9JLB5); experiment: Antagonist activity at rat alpha9alpha10 nACHR expressed in Xenopus laevis oocytes assessed as inhibition of acetyl choline-induced membrane currents pre-incubated for 5 mins prior to acetyl choline pulse at -70 mV potential by two-electrode voltage clamp assay
Chain of Nicotinic acetylcholine receptor alpha9/alpha10 (P43144 whole entry): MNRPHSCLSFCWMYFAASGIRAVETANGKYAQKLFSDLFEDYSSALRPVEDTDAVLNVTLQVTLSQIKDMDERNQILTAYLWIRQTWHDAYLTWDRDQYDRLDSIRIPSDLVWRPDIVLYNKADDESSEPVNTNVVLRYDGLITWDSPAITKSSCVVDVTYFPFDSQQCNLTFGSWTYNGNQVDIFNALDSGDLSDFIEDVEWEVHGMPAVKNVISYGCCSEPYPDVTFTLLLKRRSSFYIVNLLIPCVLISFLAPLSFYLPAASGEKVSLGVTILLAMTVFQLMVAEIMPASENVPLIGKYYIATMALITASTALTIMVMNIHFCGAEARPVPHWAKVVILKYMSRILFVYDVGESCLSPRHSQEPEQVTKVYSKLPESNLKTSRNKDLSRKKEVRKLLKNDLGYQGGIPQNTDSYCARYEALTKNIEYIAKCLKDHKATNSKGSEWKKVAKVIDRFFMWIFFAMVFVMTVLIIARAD
Chain of Nicotinic acetylcholine receptor alpha9/alpha10 (Q9JLB5 whole entry): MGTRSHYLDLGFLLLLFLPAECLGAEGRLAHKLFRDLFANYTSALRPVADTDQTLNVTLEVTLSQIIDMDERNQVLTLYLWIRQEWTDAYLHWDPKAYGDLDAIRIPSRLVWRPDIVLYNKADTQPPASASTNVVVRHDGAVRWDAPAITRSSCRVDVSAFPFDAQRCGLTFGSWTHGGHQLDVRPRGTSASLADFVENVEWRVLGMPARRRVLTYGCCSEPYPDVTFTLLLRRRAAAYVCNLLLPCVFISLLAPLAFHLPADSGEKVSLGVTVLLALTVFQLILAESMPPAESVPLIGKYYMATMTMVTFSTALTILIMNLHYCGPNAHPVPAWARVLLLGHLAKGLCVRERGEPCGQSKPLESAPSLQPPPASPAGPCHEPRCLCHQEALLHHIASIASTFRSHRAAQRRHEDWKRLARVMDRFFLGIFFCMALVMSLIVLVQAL

SMILES | inhibition [1] [%] | IC50 [3] [nM] | IC50 [4] [nM] | other results
CC[C@H](C)[C@@H]1NC(=O)[C@@H]2CCCN2C(=O)[C@H](CO)NC(=O)[C@H](CCSC)NC(=O)[C@H](C)NC(=O)[C@H](CC(=O)O)NC(=O)[C@@H]2CSSC[C@H](NC(=O)CN)C(=O)N[C@@H](CSSC[C@@H](C(N)=O)NC1=O)C(=O)N[C@@H](CO)C(=O)N[C@@H](Cc1cnc[nH]1)C(=O)N1CCC[C@H]1C(=O)N[C@@H](C(C)C)C(=O)N2 | < 50 |  |  | 
CC[C@H](C)[C@@H]1NC(=O)[C@@H]2CCCN2C(=O)[C@H](CO)NC(=O)[C@H](CCSC)NC(=O)[C@H](C)NC(=O)[C@H](CC(=O)O)NC(=O)[C@@H]2CSSC[C@H](NC(=O)CN)C(=O)N[C@@H](CSSC[C@@H](C(N)=O)NC1=O)C(=O)N[C@@H](CO)C(=O)N[C@@H](Cc1cnc[nH]1)C(=O)N1CCC[C@H]1C(=O)N[C@H](C(C)C)C(=O)N2 | < 50 |  |  | inhibition [2]: < 50%
CC[C@H](C)[C@@H]1NC(=O)[C@@H]2CCCN2C(=O)[C@H](CO)NC(=O)[C@H](CCSC)NC(=O)[C@H](C)NC(=O)[C@H](CCC(=O)O)NC(=O)[C@@H]2CSSC[C@H](NC(=O)CN)C(=O)N[C@@H](CSSC[C@@H](C(N)=O)NC1=O)C(=O)N[C@@H](CO)C(=O)N[C@@H](Cc1cnc[nH]1)C(=O)N1CCC[C@H]1C(=O)N[C@@H](C(C)C)C(=O)N2 (H-GCCSHPVCEAMSPIC-NH2; disulfide 2-8, 3-15) | < 50 |  |  | 
CC[C@H](C)[C@@H]1NC(=O)[C@@H]2CCCN2C(=O)[C@H](CO)NC(=O)[C@H](CCSC)NC(=O)[C@H](C)NC(=O)[C@H](Cc2ccccc2)NC(=O)[C@@H]2CSSC[C@H](NC(=O)CN)C(=O)N[C@@H](CSSC[C@@H](C(N)=O)NC1=O)C(=O)N[C@@H](CO)C(=O)N[C@@H](Cc1cnc[nH]1)C(=O)N1CCC[C@H]1C(=O)N[C@@H](C(C)C)C(=O)N2 (H-GCCSHPVCFAMSPIC-NH2; disulfide 2-8, 3-15) |  | 11 | 10 | 
CC[C@H](C)[C@@H]1NC(=O)[C@@H]2CCCN2C(=O)[C@H](CO)NC(=O)[C@H](CCSC)NC(=O)[C@H](C)NC(=O)[C@H](Cc2cnc[nH]2)NC(=O)[C@@H]2CSSC[C@H](NC(=O)CN)C(=O)N[C@@H](CSSC[C@@H](C(N)=O)NC1=O)C(=O)N[C@@H](CO)C(=O)N[C@@H](Cc1cnc[nH]1)C(=O)N1CCC[C@H]1C(=O)N[C@@H](C(C)C)C(=O)N2 (H-GCCSHPVCHAMSPIC-NH2; disulfide 2-8, 3-15) |  | 2 | 19 | 
CC[C@H](C)[C@@H]1NC(=O)[C@@H]2CCCN2C(=O)[C@H](CO)NC(=O)[C@H](CCSC)NC(=O)[C@H](C)NC(=O)[C@H](CCCCN)NC(=O)[C@@H]2CSSC[C@H](NC(=O)CN)C(=O)N[C@@H](CSSC[C@@H](C(N)=O)NC1=O)C(=O)N[C@@H](CO)C(=O)N[C@@H](Cc1cnc[nH]1)C(=O)N1CCC[C@H]1C(=O)N[C@@H](C(C)C)C(=O)N2 (H-GCCSHPVCKAMSPIC-NH2; disulfide 2-8, 3-15) |  |  |  | IC50 [5]: > 10000 nM; IC50 [6]: > 10000 nM
